The source made the active and inactive calls. No cut-off for these calls is given here. A value given as a limit tells only on which side of the number the result lay.

For test [1], the system named is Rattus norvegicus. Briefly: The %change in weight from day 0 to day1 after administering the compound at dose of 40 (mg/kg)/day in rat. Type of test: functional. The procedure, abridged: (§1)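 Rat physical dependence liability study: drug infused at the stated mg/kg/day for 6 days, with saline-infused controls for 6 days. Body weight was recorded daily and expressed as % change from day 0 on days 1–4. Groups of 4–6 rats; values are means ±.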

In test [2] the test system is Rattus norvegicus. The test is described as follows: The %change in weight from day 0 to day 2 after administering the compound at dose of 40 (mg/kg)/day in rat. Type of test: functional. The procedure, abridged:
as §1

Test [3] has as its system Rattus norvegicus. Briefly: The %change in weight from day 0 to day 3 after administering the compound at dose of 40 (mg/kg)/day in rat. It is filed as functional. The procedure, abridged:
as §1

Test [4] concerns Rattus norvegicus. The test is described as follows: The %change in weight from day 0 to day 4 after administering the compound at dose of 40 (mg/kg)/day in rat. Type of test: functional. The procedure, abridged: as §1
In test [5] the test system is Mus musculus. The test is described as follows: The Effective dose was measured by using mouse writhing assay after the compound administered subcutaneously at a dose of 25 umol/kg; IA means inactive at the given dose. Type of test: functional, organism-based. The procedure, abridged:
(§2)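 Analgesia in the mouse writhing test induced by acetic acid, with compound given subcutaneously. Salts were dissolved in distilled H₂O; free bases were dissolved by dropwise 1 N HCl and then diluted.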
(An intraperitoneal irritant provokes the stretching counted in writhing tests.)

Test [6] deals with Rattus norvegicus. The test is described as follows: The effective dose was measured by using rat tail flick assay after the compound administered intraperitoneally. The following applies: ip. Type of test: functional. (In hot-plate and tail-flick tests a longer latency is read as antinociception.)
The subject of test [7] is Mus musculus. The test is described as follows: The effective dose was measured by using mouse writhing assay after the compound administered subcutaneously. It is filed as functional. To be noted: sc. The procedure, abridged: as §2
Test [8] has as its system Rattus norvegicus. Briefly: The Effective dose was measured by using rat tail flick assay after the compound administered intraperitoneally at a dose of 25 umol/kg; IA means inactive at the given dose. It is filed as functional, organism-based.
Test [9] deals with Mus musculus. The test is described as follows: The Effective dose was measured by using mouse writhing assay 5 min after the compound administered subcutaneously. The following applies: sc. It is filed as functional.
For test [10], the species on record is Rattus norvegicus. Briefly: Ratio of agonist to that of antagonist activity. It is filed as functional.
For test [11], the system named is Mus musculus. Briefly: The Effective dose was measured by using mouse writhing assay after the compound administered subcutaneously at a dose of 24 umol/kg; IA means inactive at the given dose. Type of test: functional, organism-based. The procedure, abridged: as §2
The subject of test [12] is Rattus norvegicus. Briefly: Effective dose was measured by using rat tail flick assay after subcutaneous administration. Type of test: functional. The following applies: sc. The procedure, abridged: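 Agonist activity in the rat heat-stimulus tail-flick test. Drug was given subcutaneously and rats were tested 20 min after dosing. Salts were dissolved in distilled H₂O; free bases were dissolved with dropwise 1 N HCl and then diluted. ED₅₀ or inactivity/lethality recorded at the dose indicated.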

`O=C(O)C(O)C(O)C(=O)O.Oc1ccc2c(c1)[C@@]13CCCC[C@@]1(O)[C@@H](C2)N(CC1CCC1)CC3` [BUTORPHANOL TARTRATE]: the Change in the test on Rattus norvegicus [1] is -6.6%; in the test on Rattus norvegicus [2], -3.1%; in the test on Rattus norvegicus [3], 0.9%; with Rattus norvegicus [4] it was 2.2%.
The ED50 is the midpoint of the dose-response relation. With `C[C@@H]1CC(=O)CC23CCN(CC4CC4)C(Cc4ccc(O)cc42)[C@@H]13` (stereo not given in full), in the test on Mus musculus [5], the ED50 entry is “inactive”. Moreover, in the test with Rattus norvegicus [6], the 50% effect level (ED50) was put at a dose of 0.89 µmol/kg.
In turn, `COc1ccc2c(c1)C13CCN(CC4CCC4)C(C2)[C@H]1[C@H](C)CC(=O)C3` (stereo not given in full) gave a median effective dose (ED50) in the test with Mus musculus [7] of 47 µmol/kg. Further, in the test with Rattus norvegicus [8], the ED50 result is “inactive”.
As for `CC[C@H]1CC(=O)CC23CCN(CC4CC4)C(Cc4ccc(OC)cc42)[C@H]13` (stereo not given in full), the ED50 in the test with Mus musculus [7] was 4.4 µmol/kg; in the test on Rattus norvegicus [6] it was > 50 µmol/kg.
Regarding `Cl.O=C1CC[C@@H]2C3Cc4ccc(O)cc4C2(CCN3CC2CC2)C1` (stereo not given in full), the ED50 with Mus musculus [9] turned out to be 8.9 µmol/kg; with Rattus norvegicus [6], 2.24 µmol/kg. Besides, in the test filed under Rattus norvegicus [10], the Ratio worked out at 4.
Take `CCC[C@@H]1CC(=O)CC23CCN(CC4CCC4)C(Cc4ccc(OC)cc42)[C@@H]13` (stereo not given in full): the ED50 entry in the test with Mus musculus [11] is “inactive”. Moreover, the ED50 with Rattus norvegicus [6] is > 24 µmol/kg.
With `CCC[C@@H]1CC(=O)CC23CCN(CC4CC4)C(Cc4ccc(O)cc42)[C@@H]13` (stereo not given in full), the ED50 result with Mus musculus [11] was “inactive”. In the test on Rattus norvegicus [6], this compound had an ED50 of 3.34 µmol/kg.
Consider `C[C@@H]1CC(=O)CC23CCN(CC4CCC4)C(Cc4ccc(O)cc42)[C@@H]13` (stereo not given in full), for which the ED50 is 5.98 µmol/kg with Mus musculus [7] and 12.8 µmol/kg in the test with Rattus norvegicus [6].
In the case of `CCC[C@H]1CC(=O)CC23CCN(CC4CCC4)C(Cc4ccc(O)cc42)[C@H]13` (stereo not given in full), the ED50 with Mus musculus [7] is 1.06 µmol/kg; with Rattus norvegicus [6], 7.67 µmol/kg.
The like results for `CC[C@@H]1CC(=O)CC23CCN(CC4CCC4)C(Cc4ccc(O)cc42)[C@@H]13` (stereo not given in full) were, in that order, > 24 µmol/kg and 11.6 µmol/kg.
Consider `CC[C@H]1CC(=O)CC23CCN(C)C(Cc4ccc(O)cc42)[C@H]13` (stereo not given in full), for which the results for the ED50 in the test with Mus musculus [7] and in the test on Rattus norvegicus [12] were 2.29 µmol/kg and 33 µmol/kg, respectively.
For `CN1CCC23CC(=O)CC[C@H]2C1Cc1ccc(O)cc13` (stereo not given in full), the figures for the ED50 in the test with Mus musculus [7] and with Rattus norvegicus [12] were 0.52 µmol/kg and 70 µmol/kg, respectively.
Regarding `C[C@H]1CC(=O)C[C@]23CCN(CC4CC4)[C@H](Cc4ccc(O)cc42)[C@H]13`, the median effective dose (ED50) was determined as 10.2 µmol/kg in the test on Mus musculus [7] and 1.8 µmol/kg in the test with Rattus norvegicus [6]. The Ratio in the test listed under Rattus norvegicus [10] stood at 5.7.
Turning to `COc1ccc2c(c1)C13CCN(CC4CC4)C(C2)[C@H]1[C@H](C)CC(=O)C3` (stereo not given in full), the values for the ED50 with Mus musculus [7] and in the test with Rattus norvegicus [6] were > 80 µmol/kg and 9 µmol/kg, respectively.
As for `CCC[C@@H]1CC(=O)CC23CCN(C)C(Cc4ccc(O)cc42)[C@@H]13` (stereo not given in full), the ED50 in the test with Mus musculus [7] was 1.37 µmol/kg; with Rattus norvegicus [12], 2.46 µmol/kg.
In the case of `COc1ccc2c(c1)C13CCN(CC4CC4)C(C2)[C@H]1CCC(=O)C3` (stereo not given in full), the ED50 was > 25 µmol/kg in the test with Mus musculus [7] and 3.6 µmol/kg with Rattus norvegicus [6].
Regarding `CC[C@H]1CC(=O)CC23CCN(C)C(Cc4ccc(OC)cc42)[C@H]13` (stereo not given in full), the values for the ED50 in the test with Mus musculus [7] and in the test with Rattus norvegicus [12] were 3.23 µmol/kg and 10.6 µmol/kg, respectively.
Turning to `C=CCN1CCC23CC(=O)CC(C)[C@H]2C1Cc1ccc(O)cc13` (stereo not given in full), the ED50 in the test with Mus musculus [7] is > 25 µmol/kg; with Rattus norvegicus [6], 0.65 µmol/kg.
In the test on Mus musculus [7], `CCC[C@H]1CC(=O)CC23CCN(CC4CC4)C(Cc4ccc(OC)cc42)[C@H]13` (stereo not given in full) showed a 50% effective dose (ED50) of 12.4 µmol/kg. In the test with Rattus norvegicus [8], the ED50 result was “inactive”.
With `C[C@H]1CC(=O)CC23CCN(CC4CCC4)C(Cc4ccc(O)cc42)[C@H]13.Cl` (stereo not given in full), the median effective dose (ED50) amounted to 0.29 µmol/kg in the test on Mus musculus [7] and 2.79 µmol/kg in the test with Rattus norvegicus [6]. Moreover, the Ratio in the test filed under Rattus norvegicus [10] worked out at 0.1.
For `COc1ccc2c(c1)C13CCN(C)C(C2)[C@H]1CCC(=O)C3` (stereo not given in full), the values for the ED50 with Mus musculus [7] and with Rattus norvegicus [12] were 5.54 µmol/kg and > 70 µmol/kg, respectively.
`C[C@H]1[C@H]2Cc3ccc(O)cc3[C@]1(C)CCN2CC1CC1` [CYCLAZOCINE]: the ED50 with Mus musculus [7] came out at 0.41 µmol/kg; in the test on Rattus norvegicus [6], 0.81 µmol/kg. The Ratio in the test listed under Rattus norvegicus [10] is on record as 0.5.
Compound `COc1ccc2c(c1)C13CCN(CC4CCC4)C(C2)[C@@H]1CCC(=O)C3` (stereo not given in full) displayed an ED50 with Mus musculus [7] of 0.58 µmol/kg. Moreover, the ED50 entry in the test on Rattus norvegicus [8] is “inactive”.
In the case of `CC[C@@H]1CC(=O)CC23CCN(C)C(Cc4ccc(OC)cc42)[C@@H]13` (stereo not given in full), the ED50 in the test with Mus musculus [7] is 37 µmol/kg; in the test on Rattus norvegicus [12] it was > 28 µmol/kg.
As to `CC[C@H]1CC(=O)CC23CCN(CC4CCC4)C(Cc4ccc(O)cc42)[C@H]13.Cl` (stereo not given in full), the figures for the ED50 in the test with Mus musculus [9] and in the test on Rattus norvegicus [6] were 0.54 µmol/kg and 0.82 µmol/kg, respectively. Besides, the Ratio in the test filed under Rattus norvegicus [10] amounted to 0.65.
On to `COc1ccc2c(c1)C13CCN(CC4CC4)C(C2)[C@@H]1CCC(=O)C3.Cl` (stereo not given in full), for which the ED50 in the test on Mus musculus [7] was 0.66 µmol/kg; in the test with Rattus norvegicus [6] it was 14.9 µmol/kg. Further, the Ratio in the test filed under Rattus norvegicus [10] is recorded as 0.04.

(Values after ChEMBL document CHEMBL1121388, “Analgesic narcotic antagonists. 2. 8-Alkymorphinan-6-ones” (J Med Chem, 1980).)
